Laboratory results: ChEMBL document CHEMBL1157459 (J Med Chem, 2008)
Blank lines part the entries; values can stand above or below the compound they belong to. Calls of active or inactive are those of the source. The rule behind the calls is not given here.

Tests used:
[1] = biological target: T1, Gamma-aminobutyric acid receptor subunit rho-1 (Homo sapiens, UniProt P24046); assay: Antagonist activity at human GABAc Rho1 receptor expressed in Xenopus oocytes assessed as whole cell current production by two electrode voltage clamp method; type: functional, cell-based; settings: for Kb: Oocyte
T1 sequence (P24046 whole entry): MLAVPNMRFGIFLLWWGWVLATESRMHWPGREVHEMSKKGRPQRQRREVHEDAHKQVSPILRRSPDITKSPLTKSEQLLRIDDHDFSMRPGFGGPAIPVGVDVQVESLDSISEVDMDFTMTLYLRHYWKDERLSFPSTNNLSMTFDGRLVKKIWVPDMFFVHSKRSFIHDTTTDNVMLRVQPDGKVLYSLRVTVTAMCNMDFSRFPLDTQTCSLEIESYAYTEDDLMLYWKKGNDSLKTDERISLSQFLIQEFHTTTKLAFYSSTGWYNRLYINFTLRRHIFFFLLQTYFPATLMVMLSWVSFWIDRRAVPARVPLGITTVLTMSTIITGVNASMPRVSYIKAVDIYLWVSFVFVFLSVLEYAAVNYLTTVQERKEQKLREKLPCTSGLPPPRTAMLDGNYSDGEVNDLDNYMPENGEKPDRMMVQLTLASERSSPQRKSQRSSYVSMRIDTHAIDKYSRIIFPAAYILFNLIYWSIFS

[2] = biological target: T2, Gamma-aminobutyric acid type B receptor subunit 1 (Homo sapiens, UniProt Q9UBS5); assay: Intrinsic activity at human GABAb 1A/2 receptor expressed in Xenopus oocytes assessed as maximum whole cell current production by two electrode voltage clamp method relative to GABA; type: cell-based; settings: Oocyte
T2 sequence (Q9UBS5 whole entry): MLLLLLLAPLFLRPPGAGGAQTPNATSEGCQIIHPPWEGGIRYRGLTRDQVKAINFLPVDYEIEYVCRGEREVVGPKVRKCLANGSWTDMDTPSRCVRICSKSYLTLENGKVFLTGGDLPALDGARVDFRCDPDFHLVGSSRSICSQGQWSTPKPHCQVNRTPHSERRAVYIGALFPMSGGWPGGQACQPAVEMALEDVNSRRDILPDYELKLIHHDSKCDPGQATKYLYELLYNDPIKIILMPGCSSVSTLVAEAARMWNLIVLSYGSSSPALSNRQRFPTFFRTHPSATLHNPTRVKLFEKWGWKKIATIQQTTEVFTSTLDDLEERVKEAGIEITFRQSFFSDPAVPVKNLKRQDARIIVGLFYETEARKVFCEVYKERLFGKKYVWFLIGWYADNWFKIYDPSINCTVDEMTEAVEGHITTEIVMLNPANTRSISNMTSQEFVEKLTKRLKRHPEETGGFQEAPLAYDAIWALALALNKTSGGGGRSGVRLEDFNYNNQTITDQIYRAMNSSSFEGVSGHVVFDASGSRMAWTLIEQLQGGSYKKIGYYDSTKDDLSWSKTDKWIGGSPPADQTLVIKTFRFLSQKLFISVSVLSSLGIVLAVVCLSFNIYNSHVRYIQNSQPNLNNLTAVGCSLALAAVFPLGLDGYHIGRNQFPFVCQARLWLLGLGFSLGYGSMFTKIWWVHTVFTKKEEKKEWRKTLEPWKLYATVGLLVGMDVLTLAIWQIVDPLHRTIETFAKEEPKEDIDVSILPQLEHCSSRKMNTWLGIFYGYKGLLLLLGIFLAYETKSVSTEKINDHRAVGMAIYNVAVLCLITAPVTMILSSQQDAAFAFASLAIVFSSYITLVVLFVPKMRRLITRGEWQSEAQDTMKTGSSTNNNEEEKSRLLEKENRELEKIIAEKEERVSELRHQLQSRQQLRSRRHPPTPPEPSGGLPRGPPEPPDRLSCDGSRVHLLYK
Method in brief: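 Human GABA-B(1A/2) receptors expressed from cRNA (50 ng/50 nL) in Xenopus oocytes held 1-5 days at 18 °C. Voltage clamp at -60 mV in high-K+ buffer (45 mM KCl, 45 mM NaCl, 1 mM MgCl2, 1.8 mM CaCl2, 5 mM HEPES). Responses normalised to the maximal response to 600 µM GABA. Imax and EC50 taken from concentration-response fits. Mean ± SEM, n = 3-5 oocytes.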

[3] = biological target: T2, Gamma-aminobutyric acid type B receptor subunit 1; assay: Agonist activity at human GABAb 1A/2 receptor expressed in Xenopus oocytes assessed as whole cell current production by two electrode voltage clamp method; type: functional, cell-based, Oocyte
[4] = biological target: T3, GABA-A receptor; agonist GABA site (Homo sapiens) (UniProt P14867+P47870+P28472+P48169+P34903+P18505+P47869+P31644+Q16445); assay: Activity at human alpha-1-beta-2-gamma-2L GABAA receptor expressed in Xenopus oocytes assessed as inhibition of current production at 600 uM by two electrode voltage clamp method relative to GABA; type: cell-based; settings: Oocyte
[5] = biological target: T1, Gamma-aminobutyric acid receptor subunit rho-1; assay: Agonist activity at human GABAc Rho1 receptor expressed in Xenopus oocytes assessed as whole cell current production by two electrode voltage clamp method; type: functional, cell-based, Oocyte
[6] = biological target: T2, Gamma-aminobutyric acid type B receptor subunit 1; assay: Activity at human GABAb 1A/2 receptor expressed in Xenopus oocytes assessed as whole cell current production at 600 uM by two electrode voltage clamp method; type: cell-based; settings: Oocyte
[7] = biological target: T1, Gamma-aminobutyric acid receptor subunit rho-1; assay: Antagonist activity at human GABAc Rho1 receptor expressed in Xenopus oocytes assessed as whole cell current production at 600 uM by two electrode voltage clamp method; type: functional, cell-based; settings: Oocyte
[8] = biological target: T3, GABA-A receptor; agonist GABA site (Homo sapiens); assay: Agonist activity at human alpha-1-beta-2-gamma-2L GABAA receptor expressed in Xenopus oocytes assessed as inhibition of current production by two electrode voltage clamp method; type: functional, cell-based; settings: Oocyte

Kb [1]: 20 µM
SMILES: NCCCCC(=O)O

SMILES: CP(=O)(O)C1=CC[C@H](N)C1
Imax [2]: 75.9% | Kb [1]: 0.78 µM | EC50 [3]: 52.2 µM | inhibition [4]: 4.1%

SMILES: CCCCP(=O)(O)C1=CC[C@H](N)C1
Kb [1]: 4.97 µM | inhibition [4]: 24.2%

SMILES: Oc1noc2c1CCNC2
Kb [1]: 32 µM

SMILES: NCc1cc(=O)[nH]o1 [MUSCIMOL]
EC50 [5]: 1.4 µM

SMILES: CP(=O)(O)C1=CC[C@@H](N)C1
Imax [2]: 52.3% | Kb [1]: 18.9 µM | EC50 [3]: 71.9 µM | Activity [4]: inactive

Kb [1]: 6.6 µM
SMILES: CP(=O)(O)[C@@H]1CC[C@@H](N)C1

SMILES: CP(=O)(O)C1=CCC(N)C1 (racemic)
Imax [2]: 56.4% | Kb [1]: 1.84 µM | EC50 [3]: 51 µM | inhibition [4]: 6.2%

SMILES: CP(=O)(O)/C=C\CN
Kb [1]: 38.9 µM

SMILES: CP(=O)(O)[C@H]1C[C@H](N)C1
Activity [6]: inactive | IC50 [1]: > 100 µM

SMILES: CC(C)P(=O)(O)C1=CCC(N)C1 (racemic)
Kb [1]: 13.1 µM | inhibition [4]: 8.8%

Kb [1]: 6.1 µM
SMILES: N[C@H]1CC=C(C(=O)O)C1 (stereo in doubt; (S-6))

Activity [6]: inactive | Activity [7]: inactive
SMILES: CP(=O)(O)[C@]1(O)C[C@@H](N)C1

SMILES: CP(=O)(O)C1=CCNCC1
Kb [1]: 2.1 µM | EC50 [3]: 500 µM

Kb [1]: 6.6 µM
SMILES: CP(=O)(O)[C@H]1CC[C@H](N)C1

SMILES: CCP(=O)(O)C1=CCC(N)C1 (racemic)
Kb [1]: 3.53 µM | inhibition [4]: 5.2%

SMILES: CCCCP(=O)(O)C1=CC[C@@H](N)C1
Kb [1]: 59.3 µM | Activity [4]: inactive

Kb [1]: 1.1 µM
SMILES: CP(=O)(O)[C@@H]1CC[C@H](N)C1

EC50 [5]: 59 µM
SMILES: NC[C@H]1C[C@@H]1C(=O)O

EC50 [5]: 40 µM
SMILES: NC[C@H]1C[C@H]1C(=O)O

IC50 [1]: > 800 µM
SMILES: NC[C@@H]1C[C@@H]1C(=O)O

SMILES: CP(=O)(O)[C@H]1C[C@@H](N)C1
Activity [6]: inactive | IC50 [1]: > 100 µM

EC50 [5]: 9 µM
SMILES: NC[C@@H]1C[C@H]1C(=O)O

Kb [1]: 48.6 µM | inhibition [4]: 64.1%
SMILES: NC1CC=C(P(=O)(O)Cc2ccccc2)C1 (racemic)

SMILES: O=C(O)Cc1c[nH]cn1
Kb [1]: 1.7 µM

Activity [6]: inactive | Activity [7]: inactive
SMILES: CP(=O)(O)[C@]1(O)C[C@H](N)C1

SMILES: O=[Se](O)C1CCNCC1
Kb [1]: 0.95 µM

SMILES: CCCCP(=O)(O)C1=CCC(N)C1 (racemic)
Kb [1]: 7.24 µM | inhibition [4]: 23.2%

Kb [1]: 1.1 µM
SMILES: CP(=O)(O)[C@H]1CC[C@@H](N)C1

SMILES: CP(=O)(O)C1CCNCC1
Kb [1]: 6 µM

EC50 [5]: 0.4 µM
SMILES: NC/C=C/C(=O)O [t-4-AMINOCROTONIC ACID (TACA)]

Kb [1]: 6 µM | ED50 [8]: 1.1 µM
SMILES: N[C@H]1CC=C(C(=O)O)C1 (stereo in doubt; 6)

IC50 [1]: 12.9 µM
SMILES: NCC(=O)CCC(=O)O [AMINOLEVULINIC ACID]
